Measurements as given in ChEMBL document CHEMBL1122209, “Synthesis of N-[[(substituted-phenyl)carbonyl]amino]-1,2,3,6-tetrahydropyridines with analgesic and hyperglycemic activity” (J Med Chem, 1982).

Key:
Mus musculus [1] = experiment: Analgesic activity was measured by phenylquinone writhing test in male Swiss albino mice at a dose of 0.004 mg/Kg, sc; assay type: functional
Summary of the method: (§1)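 Groups of five male Swiss albino mice (18-22 g). Test agent was suspended in physiological saline with Tween 80 by ultrasonic mixing and given sc. After 30 min, 0.03% phenyl-p-benzoquinone was given ip at 0.1 mL/10 g body weight. Total writhes were counted and compared with a vehicle-treated control group: % change = 100 − (treated writhes/control writhes × 100).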

Rattus norvegicus [2] = experiment: Percentage change in blood glucose concentration in male Wistar rats after 2 hr post treatment at a dose of 100 mg/Kg po.; assay type: functional
Summary of the method: (§2)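 Groups of four male Wistar rats (230-260 g), fasted overnight. Test agent was suspended in 1% tragacanth in distilled water and given orally. Tail capillary blood was drawn at 0, 2 and 4 h. Serum glucose was determined spectrophotometrically from enzymatically produced NADH₂ (Barthelma-Czok procedure). Results are the mean of four animals; a positive value means hyperglycemic, a negative value hypoglycemic.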

Rattus norvegicus [3] = experiment: Percentage change in blood glucose concentration in male Wistar rats after 4 hr post treatment at a dose of 100 mg/Kg po.; assay type: functional; summary of the method: as §2
Rattus norvegicus [4] = experiment: Percentage change in blood glucose concentration in male Wistar rats after 4 hr post treatment at a dose of 100 mg/Kg po; Hypoglycemic; assay type: functional; summary of the method: as §2
Rattus norvegicus [5] = experiment: Percentage change in blood glucose concentration in male Wistar rats after 2 hr post treatment at a dose of 100 mg/Kg po; Hypoglycemic; assay type: functional; summary of the method: as §2
Rattus norvegicus [6] = experiment: Percentage change in blood glucose concentration in male Wistar rats after 2 hr post treatment at a dose of 30 mg/Kg po; Hyperglycemic; assay type: functional; summary of the method: as §2
Mus musculus [7] = experiment: Analgesic activity was measured by phenylquinone writhing test in male Swiss albino mice at a dose of 0.004 mg/Kg, sc.; assay type: functional; summary of the method: as §1
Rattus norvegicus [8] = experiment: Percentage change in blood glucose concentration in male Wistar rats after 4 hr post treatment at a dose of 100 mg/Kg po; Hyperglycemic; assay type: functional; summary of the method: as §2
Rattus norvegicus [9] = experiment: Percentage change in blood glucose concentration in male Wistar rats after 2 hr post treatment at a dose of 100 mg/Kg po; Hyperglycemic; assay type: functional; summary of the method: as §2
Mus musculus [10] = experiment: Analgesic activity was measured by phenylquinone writhing test in male Swiss albino mice at a dose of 0.038 mg/Kg, sc.; details: read-out: Inhibition
Mus musculus [11] = experiment: Analgesic activity was measured by phenylquinone writhing test in male Swiss albino mice at a dose of 3.1 mg/Kg, sc.; details: read-out: Inhibition
Rattus norvegicus [12] = experiment: Percentage change in blood glucose concentration in male Wistar rats after 4 hr post treatment at a dose of 30 mg/Kg po; Hyperglycemic; assay type: functional; summary of the method: as §2
Mus musculus [13] = experiment: Analgesic activity was measured by phenylquinone writhing test in male Swiss albino mice at a dose of 50 mg/Kg, sc.; assay type: functional; summary of the method: as §1
Rattus norvegicus [14] = experiment: Antiinflammatory activity was measured by carrageenan-induced paw edema test in female Sprague-Dawley rats at dose of 12 mg/Kg sc after 3h
Rattus norvegicus [15] = experiment: Antiinflammatory activity was measured by carrageenan-induced paw edema test in female Sprague-Dawley rats at dose of 12 mg/Kg sc after 5 hr

SMILES	inhibition in vivo at 0.004 mg/kg (Mus musculus [1])	Change (Rattus norvegicus [2])	Change (Rattus norvegicus [3])	other results
O=C(NN1CC=CCC1)c1ccccc1	73.6%	78%	50%	–
O=C(NN1CC=CCC1)c1cc(Cl)cc(Cl)c1	69.6%	3.8%	18.5%	–
O=C(NN1CC=CCC1)c1ccc(C(F)(F)F)cc1	46.4%	43.3%	37.3%	–
O=C(NN1CC=CCC1)c1ccccc1Cl	52%	16.9%	21.4%	–
Cc1ccccc1C(=O)NN1CC=CCC1	72%	–	–	Change (Rattus norvegicus [4]): -6.3%; Change (Rattus norvegicus [5]): -2.8%
O=C(NN1CC=CCC1)c1ccccc1F	64.8%	213%	127%	Change (Rattus norvegicus [6]): 50%
O=C(NN1CC=CCC1)c1ccc(Cl)cc1	61.6%	109%	26%	–
O=C(NN1CC=CCC1)c1ccc(Cl)cc1Cl	57.2%	–	1.3%	Change (Rattus norvegicus [5]): -6.5%
COc1cccc(C(=O)NN2CC=CCC2)c1	68.8%	113.3%	72.8%	–
Cc1ccc(C(=O)NN2CC=CCC2)cc1C	60.8%	92.3%	62.8%	–
O=C(NN1CC=CCC1)c1ccc(F)cc1	55.2%	124%	154%	–
COc1ccccc1C(=O)NN1CC=CCC1	69.6%	5.8%	6.3%	–
O=C(NN1CC=CCC1)c1ccc([N+](=O)[O-])cc1	–	–	–	inhibition in vivo at 0.004 mg/kg (Mus musculus [7]): 51%; Change (Rattus norvegicus [8]): 140.6%; Change (Rattus norvegicus [9]): 92.6%
COc1ccc(C(=O)NN2CC=CCC2)cc1	57.6%	69%	26%	–
Cc1ccc(C(=O)NN2CC=CCC2)cc1	48%	73%	41%	–
CN1CC[C@]23c4c5ccc(O)c4O[C@H]2[C@@H](O)C=C[C@H]3[C@H]1C5	–	–	–	inhibition in vivo at 0.038 mg/kg (Mus musculus [10]): 50%; inhibition in vivo at 3.1 mg/kg (Mus musculus [11]): 50%
O=C(NN1CC=CCC1)c1ccc(Cl)c(Cl)c1	48.8%	50%	59%	–
CC(C)(C)c1ccc(C(=O)NN2CC=CCC2)cc1	48.8%	1.8%	4.7%	–
O=C(NN1CC=CCC1)c1ccccc1C(F)(F)F	64%	1.2%	19.6%	–
O=C(NN1CC=CCC1)c1cccc(C(F)(F)F)c1	54.4%	114.8%	102%	–
Cc1cccc(C(=O)NN2CC=CCC2)c1	56%	117.2%	108.5%	Change (Rattus norvegicus [6]): 50%; Change (Rattus norvegicus [12]): 50%
O=C(NN1CC=CCC1)c1cccc(F)c1	65.6%	167.3%	137.8%	–
CC(=O)Oc1ccccc1C(=O)O [ASPIRIN]	–	–	–	inhibition in vivo at 50 mg/kg (Mus musculus [13]): 50%
CCCNC(=O)NS(=O)(=O)c1ccc(Cl)cc1 [CHLORPROPAMIDE]	–	–	–	Change (Rattus norvegicus [4]): -38%; Change (Rattus norvegicus [5]): -42%
COc1ccc2c(c1)c(CC(=O)O)c(C)n2C(=O)c1ccc(Cl)cc1 [INDOMETHACIN]	–	–	–	inhibition in vivo at 12 mg/kg (Rattus norvegicus [14]): 17%; inhibition in vivo at 12 mg/kg (Rattus norvegicus [15]): 83%
CCC(=O)O[C@](Cc1ccccc1)(c1ccccc1)[C@H](C)CN(C)C [PROPOXYPHENE]	50%	–	–	–
